Measurements taken from ChEMBL document CHEMBL1629517, “Molecular properties prediction, synthesis and antimicrobial activity of some newer oxadiazole derivatives” (2010).
Converted amounts (≈) assume the structure as drawn.

Columns and labels:
Pseudomonas aeruginosa [1] = test: Antibacterial activity against Pseudomonas aeruginosa ATCC 27853 at 100 ug/ml after 24 hrs by disc-diffusion method; assay type: functional; conditions: ATCC 27853, 24 h, read-out: IZ
Candida albicans [2] = test: Antifungal activity against Candida albicans at 200 ug/ml after 48 hrs by agar diffusion method; assay type: functional; conditions: read-out: IZ
Procedure, shortened: (§1)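 Agar well diffusion on Sabouraud agar (peptone 1 g, D-glucose 4 g, agar 2 g per 100 ml water, pH 5.7). Plates were lawned with a saline suspension of spores, excess was decanted, and plates were dried 1 h at 37 °C. Compounds in DMSO went into punched wells, and inhibition zones were measured against controls, with voriconazole as standard.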

Candida albicans [3] = test: Antifungal activity against Candida albicans after 48 hrs; assay type: functional
Bacillus subtilis [4] = test: Antibacterial activity against Bacillus subtilis ATCC 6633 after 18 to 24 hrs; assay type: functional
Candida albicans [5] = test: Antifungal activity against Candida albicans at 100 ug/ml after 48 hrs by agar diffusion method; assay type: functional; conditions: read-out: IZ; procedure, shortened: as §1
Pseudomonas aeruginosa [6] = test: Antibacterial activity against Pseudomonas aeruginosa ATCC 27853 after 24 hrs by broth dilution technique; assay type: functional; conditions: ATCC 27853, 24 h
Procedure, shortened: (§2)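 MIC by broth dilution: nutrient broth containing logarithmic two-fold serial dilutions of compound was inoculated with about 5 × 10⁵ c.f.u. of actively dividing bacteria.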

Staphylococcus aureus [7] = test: Antibacterial activity against Staphylococcus aureus ATCC 25923 at 200 ug/ml after 24 hrs by disc-diffusion method; assay type: functional; conditions: ATCC 25923, 24 h, read-out: IZ
Escherichia coli [8] = test: Antibacterial activity against Escherichia coli ATCC 25922 after 24 hrs by broth dilution technique; assay type: functional; conditions: ATCC 25922, 24 h; procedure, shortened: as §2
Escherichia coli [9] = test: Antibacterial activity against Escherichia coli ATCC 25922 at 200 ug/ml after 24 hrs by disc-diffusion method; assay type: functional; conditions: ATCC 25922, 24 h, read-out: IZ
Escherichia coli [10] = test: Antibacterial activity against Escherichia coli ATCC 25922 after 18 to 24 hrs; assay type: functional
Aspergillus niger [11] = test: Antifungal activity against Aspergillus niger after 48 hrs; assay type: functional
Bacillus subtilis [12] = test: Antibacterial activity against Bacillus subtilis ATCC 6633 at 200 ug/ml after 24 hrs by disc-diffusion method; assay type: functional; conditions: ATCC 6633, 24 h, read-out: IZ
Pseudomonas aeruginosa [13] = test: Antibacterial activity against Pseudomonas aeruginosa ATCC 27853 after 18 to 24 hrs; assay type: functional
Aspergillus niger [14] = test: Antifungal activity against Aspergillus niger at 100 ug/ml after 3 to 4 days by agar diffusion method; conditions: read-out: IZ
Staphylococcus aureus [15] = test: Antibacterial activity against Staphylococcus aureus ATCC 25923 after 24 hrs by broth dilution technique; assay type: functional; conditions: ATCC 25923, 24 h; procedure, shortened: as §2
Escherichia coli [16] = test: Antibacterial activity against Escherichia coli ATCC 25922 at 100 ug/ml after 24 hrs by disc-diffusion method; assay type: functional; conditions: ATCC 25922, 24 h, read-out: IZ
Bacillus subtilis [17] = test: Antibacterial activity against Bacillus subtilis ATCC 6633 after 24 hrs by broth dilution technique; assay type: functional; conditions: ATCC 6633, 24 h; procedure, shortened: as §2
Aspergillus niger [18] = test: Antifungal activity against Aspergillus niger at 200 ug/ml after 48 hrs by agar diffusion method; assay type: functional; conditions: read-out: IZ; procedure, shortened: as §1
Staphylococcus aureus [19] = test: Antibacterial activity against Staphylococcus aureus ATCC 25923 at 100 ug/ml after 24 hrs by disc-diffusion method; assay type: functional; conditions: ATCC 25923, 24 h, read-out: IZ
Pseudomonas aeruginosa [20] = test: Antibacterial activity against Pseudomonas aeruginosa ATCC 27853 at 200 ug/ml after 24 hrs by disc-diffusion method; assay type: functional; conditions: ATCC 27853, 24 h, read-out: IZ
Bacillus subtilis [21] = test: Antibacterial activity against Bacillus subtilis ATCC 6633 at 100 ug/ml after 24 hrs by disc-diffusion method; assay type: functional; conditions: ATCC 6633, 24 h, read-out: IZ
Staphylococcus aureus [22] = test: Antibacterial activity against Staphylococcus aureus ATCC 25923 after 18 to 24 hrs; assay type: functional

Compound | zone of inhibition at 100 µg/mL (Pseudomonas aeruginosa [1]) [mm] | zone of inhibition at 200 µg/mL (Candida albicans [2]) [mm] | MFC (Candida albicans [3]) [µg/mL] | MIC (Candida albicans [3]) [µg/mL] | MBC (Bacillus subtilis [4]) [µg/mL] | zone of inhibition at 100 µg/mL (Candida albicans [5]) [mm] | MIC (Pseudomonas aeruginosa [6]) [µg/mL] | zone of inhibition at 200 µg/mL (Staphylococcus aureus [7]) [mm] | MIC (Escherichia coli [8]) [µg/mL] | zone of inhibition at 200 µg/mL (Escherichia coli [9]) [mm] | MBC (Escherichia coli [10]) [µg/mL] | MFC (Aspergillus niger [11]) [µg/mL] | MIC (Aspergillus niger [11]) [µg/mL] | zone of inhibition at 200 µg/mL (Bacillus subtilis [12]) [mm] | MBC (Pseudomonas aeruginosa [13]) [µg/mL] | zone of inhibition at 100 µg/mL (Aspergillus niger [14]) [mm] | MIC (Staphylococcus aureus [15]) [µg/mL] | zone of inhibition at 100 µg/mL (Escherichia coli [16]) [mm] | MIC (Bacillus subtilis [17]) [µg/mL] | zone of inhibition at 200 µg/mL (Aspergillus niger [18]) [mm] | also measured
COc1ccc(C(=O)/C=C/c2ccc(OCc3nnc(-c4ccccc4)o3)c(OC)c2)cc1 | 25 | 17 | 25 (≈ 56.5 µM) | 6 (≈ 13.6 µM) | 12.5 (≈ 28.3 µM) | 15 | 12.5 (≈ 28.3 µM) | 18 | 12.5 (≈ 28.3 µM) | 21 | 25 (≈ 56.5 µM) | 25 (≈ 56.5 µM) | 12.5 (≈ 28.3 µM) | 14 | 50 (≈ 113 µM) | 23 | 12.5 (≈ 28.3 µM) | 19 | 6 (≈ 13.6 µM) | 24 | zone of inhibition at 100 µg/mL (Staphylococcus aureus [19]): 16 mm; zone of inhibition at 200 µg/mL (Pseudomonas aeruginosa [20]): 26 mm; zone of inhibition at 100 µg/mL (Bacillus subtilis [21]): 12 mm; MBC (Staphylococcus aureus [22]): 25 µg/mL (≈ 56.5 µM)
COc1ccc(C(=O)/C=C/c2ccc(OCc3nnc(-c4ccc(C)cc4)o3)c(OC)c2)cc1 | 23 | 18 | 25 (≈ 54.8 µM) | 12.5 (≈ 27.4 µM) | 25 (≈ 54.8 µM) | 16 | 12.5 (≈ 27.4 µM) | 17 | 6 (≈ 13.1 µM) | 21 | 25 (≈ 54.8 µM) | 25 (≈ 54.8 µM) | 12.5 (≈ 27.4 µM) | 14 | 25 (≈ 54.8 µM) | 20 | 12.5 (≈ 27.4 µM) | 19 | 12.5 (≈ 27.4 µM) | 23 | zone of inhibition at 100 µg/mL (Staphylococcus aureus [19]): 15 mm; zone of inhibition at 200 µg/mL (Pseudomonas aeruginosa [20]): 24 mm; zone of inhibition at 100 µg/mL (Bacillus subtilis [21]): 12 mm; MBC (Staphylococcus aureus [22]): 25 µg/mL (≈ 54.8 µM)
COc1ccc(C(=O)/C=C/c2ccc(OCc3nnc(-c4ccccc4O)o3)c(OC)c2)cc1 | 30 | 21 | 12.5 (≈ 27.3 µM) | 6 (≈ 13.1 µM) | 12.5 (≈ 27.3 µM) | 19 | 12.5 (≈ 27.3 µM) | 23 | 6 (≈ 13.1 µM) | 26 | 12.5 (≈ 27.3 µM) | 12.5 (≈ 27.3 µM) | 6 (≈ 13.1 µM) | 20 | 25 (≈ 54.5 µM) | 25 | 6 (≈ 13.1 µM) | 25 | 6 (≈ 13.1 µM) | 26 | zone of inhibition at 100 µg/mL (Staphylococcus aureus [19]): 21 mm; zone of inhibition at 200 µg/mL (Pseudomonas aeruginosa [20]): 32 mm; zone of inhibition at 100 µg/mL (Bacillus subtilis [21]): 18 mm; MBC (Staphylococcus aureus [22]): 6 µg/mL (≈ 13.1 µM)
COc1ccc(C(=O)/C=C/c2ccc(OCc3nnc(COc4ccccc4)o3)c(OC)c2)cc1 | 26 | 14 | 25 (≈ 52.9 µM) | 12.5 (≈ 26.5 µM) | 12.5 (≈ 26.5 µM) | 11 | 25 (≈ 52.9 µM) | 19 | 25 (≈ 52.9 µM) | 22 | 12.5 (≈ 26.5 µM) | 12.5 (≈ 26.5 µM) | 6 (≈ 12.7 µM) | 16 | 12.5 (≈ 26.5 µM) | 16 | 12.5 (≈ 26.5 µM) | 21 | 12.5 (≈ 26.5 µM) | 19 | zone of inhibition at 100 µg/mL (Staphylococcus aureus [19]): 17 mm; zone of inhibition at 200 µg/mL (Pseudomonas aeruginosa [20]): 28 mm; zone of inhibition at 100 µg/mL (Bacillus subtilis [21]): 13 mm; MBC (Staphylococcus aureus [22]): 25 µg/mL (≈ 52.9 µM)
COc1cc(/C=C/C(=O)c2ccc(O)cc2)ccc1OCc1nnc(-c2ccccc2)o1 | 25 | 18 | 25 (≈ 58.4 µM) | 12.5 (≈ 29.2 µM) | 25 (≈ 58.4 µM) | 16 | 25 (≈ 58.4 µM) | 18 | 12.5 (≈ 29.2 µM) | 23 | 50 (≈ 117 µM) | 50 (≈ 117 µM) | 25 (≈ 58.4 µM) | 15 | 50 (≈ 117 µM) | 22 | 25 (≈ 58.4 µM) | 21 | 12.5 (≈ 29.2 µM) | 24 | zone of inhibition at 100 µg/mL (Staphylococcus aureus [19]): 17 mm; zone of inhibition at 200 µg/mL (Pseudomonas aeruginosa [20]): 27 mm; zone of inhibition at 100 µg/mL (Bacillus subtilis [21]): 13 mm; MBC (Staphylococcus aureus [22]): 50 µg/mL (≈ 117 µM)
COc1cc(/C=C/C(=O)c2ccc(O)cc2)ccc1OCc1nnc(-c2ccccc2O)o1 | 27 | 24 | 12.5 (≈ 28.1 µM) | 6 (≈ 13.5 µM) | 12.5 (≈ 28.1 µM) | 21 | 6 (≈ 13.5 µM) | 20 | 12.5 (≈ 28.1 µM) | 24 | 25 (≈ 56.3 µM) | 12.5 (≈ 28.1 µM) | 6 (≈ 13.5 µM) | 18 | 12.5 (≈ 28.1 µM) | 27 | 6 (≈ 13.5 µM) | 23 | 6 (≈ 13.5 µM) | 29 | zone of inhibition at 100 µg/mL (Staphylococcus aureus [19]): 19 mm; zone of inhibition at 200 µg/mL (Pseudomonas aeruginosa [20]): 28 mm; zone of inhibition at 100 µg/mL (Bacillus subtilis [21]): 16 mm; MBC (Staphylococcus aureus [22]): 12.5 µg/mL (≈ 28.1 µM)
COc1cc(/C=C/C(=O)c2ccc(O)cc2)ccc1OCc1nnc(COc2ccccc2)o1 | 25 | 19 | 25 (≈ 54.5 µM) | 12.5 (≈ 27.3 µM) | 25 (≈ 54.5 µM) | 17 | 12.5 (≈ 27.3 µM) | 18 | 6 (≈ 13.1 µM) | 22 | 12.5 (≈ 27.3 µM) | 12.5 (≈ 27.3 µM) | 6 (≈ 13.1 µM) | 16 | 25 (≈ 54.5 µM) | 22 | 6 (≈ 13.1 µM) | 20 | 12.5 (≈ 27.3 µM) | 24 | zone of inhibition at 100 µg/mL (Staphylococcus aureus [19]): 17 mm; zone of inhibition at 200 µg/mL (Pseudomonas aeruginosa [20]): 27 mm; zone of inhibition at 100 µg/mL (Bacillus subtilis [21]): 14 mm; MBC (Staphylococcus aureus [22]): 12.5 µg/mL (≈ 27.3 µM)
